The results in this text go back to paper PMC7079113 (Diabetes, Obesity & Metabolism, 2019).

Marks after values point to notes of the source that are not given here.

Data set [1] in a line: Single-dose safety and local tolerability. It is filed as in vivo, patients with type 1 diabetes mellitus (human). To be noted: for Hypoglycaemic events at various time points after the clamp period: > 30 hours after injection, considered a side effect of the patients' usual insulin treatment; for Number of AEs during or after administration / Patients who experienced AEs during or after administration / Patients who experienced AEs during or after administration, percentage: safety population N = 114. The method, boiled down: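 Randomised crossover in which each patient received three insulin glargine preparations as single s.c. 0.4 U/kg doses, at visits 5–28 days apart (minimum 5-day washout). Each dose was given under a 30-h automated euglycaemic clamp. Safety and injection-site tolerability were assessed at each visit: AEs, haematology, biochemistry, urinalysis, physical exam, vital signs, ECGs and blood glucose. Hypoglycaemia was graded severe/symptomatic/asymptomatic. Results were summarised descriptively.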

For data set [2] the following is noted: ELISA, ratio of treatments vs US IG.
The conditions of data set [3]: LC–MS/MS; for AUCins.0‐6h of M1, geometric mean (90% CI) / AUCins.6‐30h of M1, geometric mean (90% CI): secondary PK endpoint, 87 US IG; for AUCins.0‐6h of M1, geometric mean (90% CI): N = 85 MYL-1501D, 84 EU IG; for AUCins.6‐30h of M1, geometric mean (90% CI): N = 87 MYL-1501D, 86 EU IG.
In the next data set the test system is glucose infusion rate. In words: 30-hour automated euglycaemic clamp. Format: in vivo, patients with type 1 diabetes mellitus (human). To be noted: for AUCGIR0–6h, geometric mean (90% CI): 0-6 h; for AUCGIR0–6h, geometric mean (90% CI) / AUCGIR6–30h, geometric mean (90% CI): N = 111 MYL-1501D, 111 US IG, 113 EU IG; for AUCGIR6–30h, geometric mean (90% CI): 6-30 h.

Where [4] appears, read: vs US IG, N = 74 (MYL-1501D), 72 (EU IG).
The mark [5] stands for this setting: secondary PD, vs US IG, N = 111.

On to insulin glargine [EU IG], for which, in data set [1], the “Hypoglycaemic events at various time points after the clamp period” value is reported as “six”. In data set [1] (single s.c. 0.4 U/kg), the Tolerability entry is “generally well tolerated”; the “Number of AEs during or after administration” value is given as 34 AEs; the “Patients who experienced AEs during or after administration” value stood at 24 patients; the “Patients who experienced AEs during or after administration, percentage” value was determined as 21.1%. For the same substance, in data set [2] (N = 107), the “AUCins.0–30h, geometric LS mean ratio (90% CI) vs US IG” value is recorded as 1.02 (0.95–1.09). The “Cins.max, geometric LS mean ratio (90% CI) vs US IG” value in data set [2] (N = 110) is 1.00 (0.93–1.08). In addition, in data set [3] (vs US IG, N = 73 (MYL-1501D), 71 (EU IG)), the “AUCins.0‐6h of M1, geometric LS mean ratio (90% CI) vs US IG” value is reported as 1.06 (0.93–1.20). Further, in data set [3] (setting [4]), the “AUCins.0–30h of M1, geometric LS mean ratio (90% CI) vs US IG” value is on record as 1.01 (0.94–1.08); the “AUCins.6‐30h of M1, geometric LS mean ratio (90% CI) vs US IG” value was 1.00 (0.93–1.08); the “Cins.max of M1, geometric LS mean ratio (90% CI) vs US IG” value was 1.02 (0.96–1.08). Moreover, in data set [3], the “AUCins.0‐6h of M1, geometric mean (90% CI)” value is reported as 203 (180–229) pmol·h/L and the “AUCins.6‐30h of M1, geometric mean (90% CI)” value is 1088 (1001–1181) pmol·h/L. In addition, the “AUCGIR0–30h (secondary analysis), geometric LS mean ratio (90% CI) vs US IG” value with glucose infusion rate (including very low response profiles, linear mixed model, vs US IG, n = 111) is reported as 0.96 (0.77–1.20) ^e. Further, the “GIRmax, geometric LS mean ratio (90% CI) vs US IG” value in the data set on glucose infusion rate (primary PD, vs US IG, N = 102) was 0.98 (0.90–1.07). Also, in the data set with glucose infusion rate (secondary PD), the “AUCGIR0–6h, geometric mean (90% CI)” value was 72.8 (49.4–107) mg/kg and the “AUCGIR6–30h, geometric mean (90% CI)” value is 567 (418–769) mg/kg. Besides, in the data set on glucose infusion rate (setting [5]), the “AUCGIR0–6h, geometric LS mean ratio (90% CI) vs US IG” value is on record as 0.82 (0.55–1.23) and the “AUCGIR6–30h, geometric LS mean ratio (90% CI) vs US IG” value is given as 1.09 (0.79–1.48).

Regarding insulin glargine [US IG], in data set [1], the “Hypoglycaemic events at various time points after the clamp period” value was determined as 16. Moreover, the Injection site reactions entry in data set [1] (mild, single s.c. 0.4 U/kg) is “one”. Further, in data set [1] (single s.c. 0.4 U/kg), the Tolerability result is recorded as “generally well tolerated”; the “Number of AEs during or after administration” value was 34 AEs; the “Patients who experienced AEs during or after administration” value is 20 patients; the “Patients who experienced AEs during or after administration, percentage” value is 17.9%. Also, in data set [3], the “AUCins.0‐6h of M1, geometric mean (90% CI)” value is 192 (171–217) pmol·h/L and the “AUCins.6‐30h of M1, geometric mean (90% CI)” value is 1086 (1000–1179) pmol·h/L. For the same substance, in the data set with glucose infusion rate (secondary PD), the “AUCGIR0–6h, geometric mean (90% CI)” value was 88.3 (59.7–131) mg/kg and the “AUCGIR6–30h, geometric mean (90% CI)” value is 522 (384–710) mg/kg.
